# System: Trypanosoma cruzi
# Experiment: Ratio of Benzidazole IC50 to compound IC50 for bloodstream trypomastigote form of Trypanosoma cruzi Y
# Type: functional
# Conditions: not given
row,SMILES,Ratio IC50
1,O=C1C(=O)c2ccccc2C2=C1C[C@@H]1CC=C[C@@H]1O2,2
2,O=C1C(=O)c2ccccc2C2=C1CCC(c1ccccc1)O2 (centres undefined),2
3,Cc1ccc(C2CCC3=C(O2)c2ccccc2C(=O)C3=O)cc1 (centres undefined),2

# System: Trypanosoma cruzi
# Experiment: Antitrypanosomal activity against bloodstream trypomastigote form of Trypanosoma cruzi Y isolated from albino mouse blood after 24 hrs
# Type: functional, organism-based
# Conditions: not given
# Summary of the method: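 Y-strain bloodstream trypomastigotes taken from infected albino mice at peak parasitaemia, isolated by differential centrifugation, and resuspended at 10^7 cells/mL in DMEM with 10% mouse blood. Compounds were added from DMSO stocks, with final DMSO never above 0.1%.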
row,SMILES,IC50
1,Cc1ccc(C2CC(c3cccs3)C3=C(O2)c2ccccc2C(=O)C3=O)cc1 (centres undefined),1860 µM
2,CC1(c2ccccc2)CCC2=C(O1)c1ccccc1C(=O)C2=O (centres undefined),123 µM
3,O=C1C(=O)c2ccccc2C2=C1C[C@@H]1CCC=C[C@@H]1O2,161 µM
4,O=C1C(=O)c2ccccc2C2=C1C[C@@H]1CC=C[C@@H]1O2,62.6 µM
5,Cc1ccc(C2CC(c3ccccc3)C3=C(O2)c2ccccc2C(=O)C3=O)cc1 (centres undefined),849 µM
6,CCOc1ccc(C2CCC3=C(O2)c2ccccc2C(=O)C3=O)cc1 (centres undefined),132 µM
7,Cc1ccc(C2CCC3=C(O2)c2ccccc2C(=O)C3=O)c(C)c1 (centres undefined),688 µM
8,CC1(C)CCc2c(c3ccccc3c3nc(-c4ccc5c(c4)OCO5)oc23)O1,25 µM
9,Cc1ccc(C2CCC3=C(O2)c2ccccc2C(=O)C3=O)cc1 (centres undefined),51.4 µM

# The next lines start with the values.
row,IC50,SMILES
1,20.2 µM,O=C1C(=O)c2ccccc2C2=C1CCC(c1ccc(Cl)cc1)O2 (centres undefined)
2,35.4 µM,O=C1C(=O)c2ccccc2C2=C1C[C@@H]1CCCO[C@@H]1O2
3,1.3 µM,CC1(C)CCC2=C(O1)c1ccccc1C1(CO1)C2=O (centres undefined)
4,880 µM,COC1CC[C@H]2CC3=C(O[C@H]2O1)c1ccccc1C(=O)C3=O (some centres undefined)
5,97.6 µM,O=C1C(=O)c2ccccc2C2=C1CCC(c1ccc(F)cc1)O2 (centres undefined)
6,121 µM,COc1ccc(C2CCC3=C(O2)c2ccccc2C(=O)C3=O)cc1 (centres undefined)
7,56 µM,O=C1C(=O)c2ccccc2C2=C1CCC(c1ccccc1)O2 (centres undefined)
8,> 4000 µM,Cc1ccc(C2CC(c3ccc([N+](=O)[O-])cc3)C3=C(O2)c2ccccc2C(=O)C3=O)cc1 (centres undefined)
9,331 µM,CCOC1CC[C@H]2CC3=C(O[C@H]2O1)c1ccccc1C(=O)C3=O (some centres undefined)
10,86.3 µM,CC1(C)OC2=C(C(=O)C(=O)c3ccccc32)C1Nc1ccccc1 (centres undefined)
11,20 µM,CC1(C)CCc2c(c3ccccc3c3nc(-c4c[nH]c5ccccc45)[nH]c23)O1

# Same assay, conditions: read-out: ED50 (the source's name)
row,EC50,SMILES
1,61.3 µM,CC1(C)CCc2c(c3ccccc3c3nc4cc(Nc5ccccc5)/c(=N/c5ccccc5)cc-4n(-c4ccccc4)c23)O1
